Rows were chosen to be rich in hits. Some 2.2% of all compounds tested hit in one or more screens of this group.
SF1 activator – activators of human SF-1, primary screen, cell-based, CHO-K1, Gal4-SF-1 LBD, luciferase luminescence; AID 522, 2006; activation, % at 10 µM; Steroidogenic factor 1 (Homo sapiens), Q13285; CHO-K1 Gal4-SF-1 LBD luciferase reporter; % increase over DMSO SF-1-specific signal; 65,000 tested, 1.9% active;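 active = activation above the mean activation of all tested compounds plus 3 SD, cut at about 50% in these data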
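Compound – one dose, 10 µM compound, 1% DMSO · Test system – transient Gal4-SF-1 LBD reporter, CHO-K1 · Input – 4,000 cells in each well · Read-out basis – percent activation relative to DMSO median and mock-transfected background · Replicates – single measurement per compound · Technique – steady-glow luciferase luminescence, read after 15 min reagent incubation · Timing – 20 h compound treatment, 37 °C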
AP ELISA ortho – alternative complement pathway inhibitors, primary screen, biochemical, ELISA, human serum, orthogonally pooled compounds | inhibition, % at 5 µM | LPS-coated ELISA, C3 deposition; tested in compound mixtures | AID 1235, 2008 | 62,000 tested, 0.08% active;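 active = inhibition above 30% in each of the two pooled mixtures holding the compound, so the lower value exceeds 30%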
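Assay system: human serum alternative complement pathway, C3 deposition on LPS-coated wells; Dosing: 5 µM per compound in ten-compound mixtures; Detection: Anti-C3 ELISA, OD 450 nm; Buffer or medium: Mg2+-EGTA GVB++ buffer containing human serum at 1:15 dilution; Timing: 1 h at 37 °C; Replication: two different pools per compound.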
RORa activator – activators of orphan receptor RORA, primary screen, cell-based, luminescence; activation, % at 10 µM; AID 560, 2006; CHO-K1 Gal4-RORA LBD luciferase reporter; percent increase over mock-subtracted basal signal; 65,000 tested, 1.5% active; Nuclear receptor ROR-alpha (Homo sapiens), P35398;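 active = activation above the mean of all tested compounds plus 3 SD, cut at about 49% in these data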
Target sequence (P35398 whole entry, looked up, the tested form may be a part): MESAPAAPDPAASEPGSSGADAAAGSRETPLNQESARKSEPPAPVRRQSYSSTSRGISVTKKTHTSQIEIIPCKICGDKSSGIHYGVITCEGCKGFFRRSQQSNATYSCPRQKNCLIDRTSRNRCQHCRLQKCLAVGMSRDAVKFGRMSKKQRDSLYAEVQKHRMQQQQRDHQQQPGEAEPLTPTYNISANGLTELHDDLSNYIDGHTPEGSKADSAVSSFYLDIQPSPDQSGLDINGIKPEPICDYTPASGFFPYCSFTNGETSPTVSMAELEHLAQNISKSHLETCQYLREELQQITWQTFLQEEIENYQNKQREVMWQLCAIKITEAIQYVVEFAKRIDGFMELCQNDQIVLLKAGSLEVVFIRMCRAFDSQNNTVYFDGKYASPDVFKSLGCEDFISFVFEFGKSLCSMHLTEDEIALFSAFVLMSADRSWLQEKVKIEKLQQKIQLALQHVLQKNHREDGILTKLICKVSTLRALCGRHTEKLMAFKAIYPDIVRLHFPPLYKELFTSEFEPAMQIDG
TNAP act mid DEA – human TNAP enzyme activators, primary screen, biochemical, luminescent, intermediate phosphate acceptor level; 64,000 tested, under 10 active; purified TNAP, CDP-star luminescence, 100 mM DEA, 30 min; stronger effect = higher value; scale: 0 levamisole-inhibited, 1 vehicle-only enzyme; Alkaline phosphatase, tissue-nonspecific isozyme (Homo sapiens), P05186; activation factor at 20 µM;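 active = activation factor of at least 2 at 20 µM, relative to controls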
Ec RNAP inh – E. coli RNAP inhibitors, biochemical; 62,000 tested, 0.2% active; DNA-directed RNA polymerase subunit beta (Escherichia coli (strain K12)), P0A8V2; AID 559, 2006; inhibition, %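 (tested at 10 µM)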; E. coli RNA polymerase, fluorescence transcription assay; in the data active = inhibition above about 20%
MT1-MMP txn act – MT1-MMP promoter reporter activation – cell-based, luciferase luminescence, primary screen; HT1080 MT1-MMP promoter luciferase reporter, overnight; stronger effect = higher value; activation factor at 10 µM; 86,000 tested, 0.16% active; AID 750, 2007;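 active = activation factor of at least 2 for MT1-MMP transcription at 10 µM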
Hits are given with their value; 0 = inactive; - = no result given.

SMILES	SF1 activator	AP ELISA ortho	RORa activator	TNAP act mid DEA	Ec RNAP inh	MT1-MMP txn act
CCN1C(=S)SC(=O)C1=C1C=C(C)N(Cc2ccco2)C(C)=C1	53	0	0	0	0	0
CN(CCC#N)C(=O)CSc1ncnc2sc(-c3ccccc3)cc12	0	0	52	0	0	0
CCOC(=O)c1[nH]c2ccc(F)cc2c1NC(=O)CN1CCc2cc(OC)c(OC)cc2C1	0	35	0	0	-	0
Cc1ccc2cc3cc(C(=O)N4CC(C)CC(C)C4)oc3nc2c1 (stereo not drawn)	0	0	0	0	0	0
CCOc1ccc(C2C=C(c3ccccc3)Nc3nnnn32)cc1 (stereo not drawn)	0	0	56	0	0	0
CCOC(=O)C1=C(CN2c3ccccc3CC2C)NC(=O)NC1c1ccccc1 (stereo not drawn)	-	-	-	-	-	0
Cc1cc(C)cc(NC(=O)CSCc2nc3c(nnn3Cc3ccc(F)cc3)c(=O)[nH]2)c1	-	-	-	-	-	0
c1ccc(C2Nc3ccccc3-c3nc4ccccc4n32)cc1 (stereo not drawn)	-	-	-	-	-	0
Cn1ccnc1SCC(=O)Nc1ccc(Oc2ccccc2)cc1	0	0	60	0	0	0
COc1ccccc1CN(Cc1cc2cc(C)ccc2[nH]c1=O)Cc1nnnn1CC1CCCO1 (stereo not drawn)	0	0	0	0	0	0
c1cnc2c(SCc3ccc(-c4nnco4)cc3)cccc2c1	62.5	0	0	0	0	0
O=C(NC1CCS(=O)(=O)C1)c1c(NC(=O)C2COc3ccccc3O2)sc2c1CCCC2 (stereo not drawn)	0	0	0	0	32	0
CCc1nnc(NC(=O)Cn2nc(-c3ccccc3OC)ccc2=O)s1	0	0	0	0	0	0
CS(=O)(=O)NCCSc1nnnn1-c1ccccc1	0	0	0	0	0	0
CCCc1cc2c(=O)c(-c3ccccn3)coc2cc1OC	76	0	54	0	0	0
O=C(NCC1CCCO1)c1coc2nc3ccccc3nc12 (stereo not drawn)	57	0	0	0	0	0
Nc1nc(-c2ccccc2)cc(N2CCCCC2)n1	75	0	0	0	0	0
COC(=O)N1CC=CC1(C)C(=O)NCc1ccc(C)o1 (stereo not drawn)	-	-	-	-	-	0
Cc1cc(F)c(F)c(C(=O)N2CCN(C)CC2)c1Cl	0	0	0	0	-	0
CCCCc1c(CCC)c(=N)c2ccccc2n1C	-	-	-	-	-	0
Cc1cccc(C)c1NC(=O)C1(N2CCN(C(=O)c3ccco3)CC2)CCCCC1	0	0	0	0	0	0
COc1cccc(C2C(C(=O)OCc3ccccc3)=C(C)Nc3ncnn32)c1OC (stereo not drawn)	0	0	0	0	0	0
Brc1ccc(-c2cn3cccnc3n2)cc1	0	0	53	0	0	0
c1ccc(-c2cnnc(N3CCCCC3)n2)cc1	0	0	58	0	0	0
O=C(CN1C(=O)c2ccccc2S1(=O)=O)N1CCOCC1	0	0	0	0	0	2.1
SMILES	SF1 activator	AP ELISA ortho	RORa activator	TNAP act mid DEA	Ec RNAP inh	MT1-MMP txn act
O=C(CSc1cn(Cc2ccccc2)c2ccccc12)Nc1nccs1	84	0	76	0	0	-
COC(=O)N1[C@H](C)C=C[C@]1(Cc1ccccc1)C(=O)NCc1ccc(N(C)C)cc1	-	-	-	-	-	0
O=C(CCCNS(=O)(=O)c1cccc2nsnc12)NC1CCCCC1	0	0	0	0	25.9	0
CCc1c2c(nc3ccc(OC)cc13)COC2	-	-	-	-	-	0
CCn1nnc(NC(=O)c2cccc(-c3cc4ccccc4oc3=O)c2)n1	55	0	0	0	0	0
CN(C)/C=N/c1c(C#N)cnn1-c1ncnc2sc(-c3ccccc3)cc12	0	0	0	0	0	0
Cc1cc(N)n(-c2ncnc3scc(-c4ccc(Cl)cc4)c23)n1	-	-	-	-	-	0
CCCn1nnc(NC(=O)c2cccc(OCC(C)C)c2)n1	0	0	0	0	0	0
COC(=O)c1ccc(C(NC(=O)OCc2ccccc2)/C(=C/[C@@H](C)C(=O)NCc2ccc(S(C)(=O)=O)cc2)C(F)(F)F)cc1 (stereo partly drawn)	-	-	-	-	-	0
COc1ccccc1CN(Cc1cc2cc(C)cc(C)c2[nH]c1=O)Cc1nnnn1CC1CCCO1 (stereo not drawn)	0	0	53.5	0	0	0
CSc1cccc(NS(=O)(=O)c2ccccc2)c1	0	0	0	0	0	0
Cc1ccc(-c2csc(NC(=O)CSc3ncn(-c4ccccc4)n3)n2)cc1	0	0	0	0	0	0
O=C1CC(C(=O)N2CCOCC2)C2(CCCC2)O1 (stereo not drawn)	0	0	0	0	0	0
Cc1oc2cc(O)cc(O)c2c(=O)c1-c1ccc2c(c1)OCCCO2	50.3	0	58.5	0	0	0
CCOc1cccc(-c2nnc3n2N=C(c2cc(OC)ccc2OC)CS3)c1	0	0	61	0	0	-
O=C(CN(C1CCCCC1)S(=O)(=O)c1ccc(Cl)cc1)NCc1ccncc1	0	0	0	0	0	0
N#CCCS(=O)(=O)c1nnnn1-c1ccccc1	0	0	0	0	0	0
Cc1ccc(C(=O)Oc2oc(-c3ccco3)nc2C=Nc2ccc(Cl)cc2)cc1	-	-	-	-	-	0
O=C(CN1C(=O)c2ccccc2S1(=O)=O)N1CCN(c2ccccc2)CC1	0	0	0	0	0	0
CN(C)c1ccc(CNC(=O)C2(C)C=CCN2C(=O)c2ccccc2)cc1 (stereo not drawn)	-	-	-	-	-	0
CCCCCn1c(=NC(C)=O)c(C#N)cc2c(=O)n3ccccc3nc21	0	0	0	0	0	0
C/C(CC1CC2=C(CC1(C)C)C(C)(C)CCC2)=N\NC(N)=S (stereo not drawn)	-	-	-	-	-	0
O=C(NCCCn1ccnc1)NC(C(F)(F)F)C(F)(F)F	0	0	0	0	0	0
Cc1cccc(-n2ncc3c(N(C)Cc4ccccc4)ncnc32)c1	64	0	56	0	0	0
O=S(=O)(NCCSc1nnnn1-c1ccccc1)c1cccs1	54	0	0	0	0	0
SMILES	SF1 activator	AP ELISA ortho	RORa activator	TNAP act mid DEA	Ec RNAP inh	MT1-MMP txn act
C=CCn1c(N)c(C(=O)NCC2CCCO2)c2nc3ccccc3nc21 (stereo not drawn)	0	0	0	0	0	0
CCCCCCc1ccc(-c2ncc(N)cn2)cc1	59	0	50	0	0	0
CCn1c(=O)c2c3c(sc2n2c(=S)[nH]nc12)CCC3	-	-	-	-	-	0
COc1ccc(-c2nnc(SCCc3ccccc3)n2N)cc1	0	0	0	0	0	0
CSc1nc2c(cnn2-c2ccc(C)c(C)c2)c(=O)[nH]1	0	0	0	0	0	0
Cc1ccc(Cn2c3ccccc3c3cn[nH]c(=O)c32)cc1	0	0	0	0	74	0
COC(=O)c1[nH]c2ccc(Cl)cc2c1NC(=O)CN1CCc2cc(OC)c(OC)cc2C1	0	0	0	0	0	0

Screens: PubChem, several laboratories
